Published values gathered from unrelated publications.
Each line is one published result; the experiments were not run side by side.
Target: Protein kinase C delta type (PRKCD, Homo sapiens, UniProt Q05655)

CSc1cccnc1N1CCN(Cc2nc3ccccc3[nH]2)CC1 — remaining binding (cell-free assay, competition with immobilised ligand; 1 µM): 100%
CCCS(=O)(=O)Nc1ccc(F)c(C(=O)c2c[nH]c3ncc(-c4ccc(Cl)cc4)cc23)c1F — inhibition (enzyme activity, inhibitor; 1 µM): < 20%
CC(C)(O)[C@H]1CC[C@H](Nc2ccc3ncc(-c4cccc(C(F)(F)F)c4)n3n2)CC1 — remaining activity (enzyme activity, inhibitor; 1 µM): 84.2%
C[C@@H](N)[C@H]1CC[C@H](C(=O)Nc2ccncc2)CC1 — inhibition (enzyme activity, inhibitor, TR-FRET; 10 µM): 82.5%
CC(=O)C1=C(C)N(c2cccc(C(F)(F)F)c2)C(=O)N[C@@H]1c1ccc(C#N)nc1 — remaining binding (cell-free assay, competition with immobilised ligand; 1 µM): 100%
Cn1cnc(Br)c1C1=CN(c2ncnc3[nH]cnc23)CCS1 — inhibition (enzyme activity, inhibitor, radiometric; 50 nM): 29%
CCCOc1ccc(OC)c(F)c1C(=O)c1ccc(C(=O)N[C@@H]2CNC[C@H]2NC(=O)c2ccc3[nH]ncc3c2)cc1 — remaining activity (enzyme activity, inhibitor; 50 nM): 103%
CC(=O)Nc1c(C(C)=O)c(=O)n(C)c2nc(-c3ccc(Cl)cc3Cl)c(-c3ccc(Cl)cc3)cc12 — remaining binding (cell-free assay, competition with immobilised ligand; 1 µM): 100%
O=C1Nc2ccc(Cl)cc2C1=Cc1cc(Cl)c(O)c(Cl)c1 — remaining signal (cell-free assay; 0.5 µM): 86.7%
Cn1cncc1C1=CN(c2ncnc3[nH]cnc23)CCS1 — inhibition (enzyme activity, inhibitor, radiometric; 2 µM): 81.1%
O=C1NC(=O)c2cc(Nc3ccc(F)cc3)c(Nc3ccc(F)cc3)cc21 — remaining signal (cell-free assay; 0.5 µM): 98.2%
FC(F)(F)c1ccc2c(c1)nc(-c1cccnc1)n2C1CC1 — remaining binding (cell-free assay, competition with immobilised ligand; 1 µM): 100%
Oc1cccc(-c2nc(N3CCOCC3)c3oc4ncccc4c3n2)c1 — remaining signal (cell-free assay; 0.5 µM): 96%
Cc1cc(NC(=O)c2cccc3cc(-c4cccc5[nH]nc(N)c45)ccc23)ccc1F — activity vs control (enzyme activity, inhibitor; 0.1 µM): 108%
CO[C@@H](C)c1c(Nc2ccc([C@@H](N(C)C(=O)C3CCS(=O)(=O)CC3)C(F)(F)F)cc2)cnc2cc(Cl)nn12 — remaining binding (cell-free assay, competition with immobilised ligand; 1 µM): 90%
CC(C)(C)c1nc(-c2cccc(NS(=O)(=O)c3c(F)cccc3F)c2F)c(-c2ccnc(N)n2)s1 — remaining activity (enzyme activity, inhibitor, radiometric; 1 µM): 119%
Nc1c(C(=O)NCc2ccc(C(=O)NCCCC3CCCCC3)cc2)cnn1-c1ccccc1 — remaining binding (cell-free assay, competition with immobilised ligand; 0.1 µM): 88%
Cc1sc(C(=O)NC2COC2)cc1-n1cc(NC(=O)Nc2c(F)cccc2Cl)cn1 — remaining activity (enzyme activity, inhibitor; 10 µM): 98%
Cn1c2ccccc2c2c3c(c4c5ccccc5n(CCC#N)c4c21)CNC3=O — remaining signal (cell-free assay; 0.5 µM): 41.9%
COc1cc(Cl)c(C(=O)N[C@@H](CN[C@H]2CC[C@@H](N)CC2)Cc2ccc(C#N)cc2)cc1-c1ccc(CN[C@H](C)c2ccc(C)cc2)o1 — remaining activity (enzyme activity, inhibitor; 1 µM): 100%
c1ccc(N2CCN(Cc3nc4ccccc4[nH]3)CC2)nc1 — remaining binding (cell-free assay, competition with immobilised ligand; 1 µM): 100%
COc1cc2ncnc(Nc3ccc(Oc4ccccc4)cc3C)c2cc1OC — inhibition (enzyme activity, inhibitor; 1 µM): 11%
COCCOc1nc(-c2ccc(Cl)nc2)nc2c1CN(C(=O)c1ncn3ccccc13)CC2 — remaining binding (cell-free assay, competition with immobilised ligand; 0.1 µM): 100%
Cc1ccc(C(=O)NCc2ccsc2)cc1C#Cc1cn(C(C)C)c2ncnc(N)c12 — activity vs control (enzyme activity, inhibitor; 1 µM): 90%
